According to ChEMBL document CHEMBL4376838, “Discovery of Novel Celastrol Derivatives as Hsp90-Cdc37 Interaction Disruptors with Antitumor Activity” (J Med Chem, 2019):
Calls of active or inactive are those of the source. The rule behind the calls is not given here.

Experiments:
A549 [1] = test: Induction of cell cycle arrest in human A549 cells assessed as accumulation at G2 phase at 0.2 uM incubated for 24 hrs by PI staining based flow cytometric analysis (reference value: 19.37%); type: functional
Method in brief: (§1)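 A549 cells (4×10^5 per 6 cm dish) were grown 24 h, then exposed to compound (0.2, 0.4, 0.8 μM) or DMSO for 24 h. Cells fixed in 75% ethanol at −20 °C for at least 12 h, treated with RNase A at 37 °C for 30 min, then stained with PI for 15 min in the dark. Analysed by flow cytometry, mean ± SD, n = 3.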

[2] = target: T1, Hsp90 co-chaperone Cdc37 (Homo sapiens) (UniProt Q16543); test: Binding affinity to recombinant Cdc37 (unknown origin) assessed as inhibition of biotin labeled 3-[3-cyano-3-(4-fluorophenyl)prop-2-enoyl]oxypropyl(2R,4aS,6aR,6aS,14aS,14bR)-10-hydroxy-2,4a,6a,6a,9,14a-hexamethyl-11-oxo-1,3,4,5,6,13,14,14b-octahydropicene-2-carboxylate binding to enzyme at 0.25 to 0.5 uM incubated with compound for 2 hrs before or after incubation with biotin labeled 3-[3-cyano-3-(4-fluorophenyl)prop-2-enoyl]oxypropyl(2R,4aS,6aR,6aS,14aS,14bR)-10-hydroxy-2,4a,6a,6a,9,14a-hexamethyl-11-oxo-1,3,4,5,6,13,14,14b-octahydropicene-2-carboxylate for 2 hrs by pull down assay based immunoblot analysis
T1 sequence (whole entry): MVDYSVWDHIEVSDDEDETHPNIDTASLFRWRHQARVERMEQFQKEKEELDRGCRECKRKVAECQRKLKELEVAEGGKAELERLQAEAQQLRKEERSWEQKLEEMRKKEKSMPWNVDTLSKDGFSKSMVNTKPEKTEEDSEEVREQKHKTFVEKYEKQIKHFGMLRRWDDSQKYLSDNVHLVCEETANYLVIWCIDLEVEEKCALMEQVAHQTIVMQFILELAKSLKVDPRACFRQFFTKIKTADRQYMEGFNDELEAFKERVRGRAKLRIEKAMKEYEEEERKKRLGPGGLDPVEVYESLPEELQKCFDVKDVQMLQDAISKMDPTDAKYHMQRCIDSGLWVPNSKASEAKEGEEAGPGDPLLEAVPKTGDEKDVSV
Method in brief: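 Recombinant Cdc37 ([…]) incubated with varying compound concentrations for 2 h, either before or after a 2 h incubation with biotinylated probe (0.5 μM) at 10 °C. Biotin alone served as control. Probe-bound protein captured on streptavidin beads, and input and bound fractions immunoblotted.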

A549 [3] = test: Induction of cell cycle arrest in human A549 cells assessed as accumulation at S phase at 0.4 uM incubated for 24 hrs by PI staining based flow cytometric analysis (reference value: 27.59%); type: functional; method in brief: as §1
[4] = target: T1, Hsp90 co-chaperone Cdc37 (Homo sapiens); test: Binding affinity to Cdc37 in human A549 cells assessed as inhibition of HSP90-Cdc37 interaction by measuring decrease in CDK4 protein level at 5 uM incubated for 12 hrs by Western blot analysis; type: cell-based
Method in brief: (§2)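 A549 cells seeded 5×10^5 per 6 cm dish, grown 12 h, then exposed to compound or DMSO for 12 h. Lysates adjusted to 3 mg/ml protein (BCA), run on 10% SDS-PAGE, immunoblotted for p-Akt and Cdk4. Band levels quantified against Hsp90 loading control. Three separate experiments, mean ± SD.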

[5] = target: T1, Hsp90 co-chaperone Cdc37 (Homo sapiens); test: Binding affinity to Cdc37 in human A549 cells assessed as inhibition of HSP90-Cdc37 interaction by measuring increase in cleaved caspase-3 protein level at 1.25 to 5 uM incubated for 12 hrs by Western blot analysis; type: cell-based
Method in brief: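 A549 cells (5×10^5 per 6 cm dish) were allowed to settle 12 h, then treated with DMSO or compound at the indicated concentrations for 12 h. Lysates were adjusted to 3 mg/ml protein by BCA and resolved on 10% SDS-PAGE, then Western blotted. β-actin or Hsp90 served as the loading control. Three separate experiments, mean ± SD.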

A549 [6] = test: Induction of cell cycle arrest in human A549 cells assessed as accumulation at G1 phase at 0.2 uM incubated for 24 hrs by PI staining based flow cytometric analysis (reference value: 60.14%); type: functional; method in brief: as §1
[7] = Binding affinity to DTT in DMSO-d6 with retention of CA moiety at 0.02 mmol incubated for 20 mins in ultrasound by 1H NMR-spectroscopic analysis
A549 [8] = test: Antiproliferative activity against human A549 cells assessed as inhibition of cell growth at 1.5 uM incubated for 48 hrs by MTT assay relative to control; type: functional; conditions: A549, 48 h, read-out: GI
A549 [9] = test: Induction of mitochondrial membrane potential loss in human A549 cells assessed as cells with hyperpolarized mitochondria by measuring decrease in J-aggregates red fluorescence intensity at 0.8 uM incubated for 24 hrs by JC1 staining based fluorescence microscopic method (reference value: 98.4%); type: functional; parameters: scale not given: the % may be the effect or the level left
A549 [10] = test: Induction of apoptosis in human A549 cells assessed as late apoptotic cells at 1.2 uM incubated for 48 hrs by Annexin V-FITC and PI staining based flow cytometric analysis (reference value: 3.0%); type: functional
Method in brief: (§3)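 A549 cells (4×10^5 per 6 cm dish) cultured 24 h, then treated 48 h with compound or DMSO. Cells gently harvested, washed twice in cold PBS, resuspended in binding buffer with Annexin V and PI, stained 15 min at room temperature in the dark, analysed by flow cytometry. Mean ± SD, n = 3.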

A549 [11] = test: Induction of apoptosis in human A549 cells assessed as early apoptotic cells at 1.2 uM incubated for 48 hrs by Annexin V-FITC and PI staining based flow cytometric analysis (reference value: 0.5%); type: functional; method in brief: as §3
A549 [12] = test: Induction of morphological apoptosis in human A549 cells assessed as decrease in cell density incubated for 48 hrs by Hoechst 33342 and PI staining based fluorescence microscopic method; type: functional
Method in brief: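 A549 cells (4×10^5 per 6 cm dish) were grown 24 h, then exposed to compound at the indicated concentrations or DMSO for 48 h. After PBS washes, cells were stained with Hoechst 33342 (10 µg/ml) plus PI for 5 min at room temperature in the dark and imaged by fluorescence microscopy for nuclear morphology.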

A549 [13] = test: Induction of apoptosis in human A549 cells assessed as viable cells at 1.2 uM incubated for 48 hrs by Annexin V-FITC and PI staining based flow cytometric analysis (reference value: 95.5%); type: functional; conditions: A549, 48 h, read-out: Activity; method in brief: as §3
A549 [14] = test: Induction of apoptosis in human A549 cells assessed as increase in late apoptotic cells incubated for 48 hrs by Annexin V-FITC and PI staining based flow cytometric analysis; type: functional, cell-based
A549 [15] = test: Induction of apoptosis in human A549 cells assessed as necrotic cells at 0.6 uM incubated for 48 hrs by Annexin V-FITC and PI staining based flow cytometric analysis (reference value: 1.0%); type: functional
A549 [16] = test: Induction of apoptosis in human A549 cells assessed as necrotic cells at 1.2 uM incubated for 48 hrs by Annexin V-FITC and PI staining based flow cytometric analysis (reference value: 1.0%); type: functional; method in brief: as §3
[17] = target: T1, Hsp90 co-chaperone Cdc37 (Homo sapiens); test: Binding affinity to Cdc37 in human A549 cells assessed as inhibition of HSP90-Cdc37 interaction by measuring decrease in Akt phosphorylation level at 5 uM incubated for 12 hrs by Western blot analysis; type: cell-based; method in brief: as §2

Activity [2]: Active | inhibition [4]: Active | inhibition [5]: Active | Activity [7]: Active | inhibition [17]: Active
SMILES: CC1=C(O)C(=O)C=C2C1=CC=C1[C@@]2(C)CC[C@@]2(C)[C@@H]3C[C@](C)(C(=O)OCCCOC(=O)/C=C(\C#N)c4ccc(F)cc4)CC[C@]3(C)CC[C@]12C
Activity (A549 [1]): 16.78% | Activity (A549 [3]): 23.34% | Activity (A549 [6]): 64.36% | inhibition of growth at 1.5 µM (A549 [8]): 78.5% | Activity (A549 [9]): 72.8% | Activity (A549 [10]): 25.2% | Activity (A549 [11]): 7.4% | Activity (A549 [12]): Dose-dependent effect | viability at 1.2 µM (A549 [13]): 59.2% | Activity (A549 [14]): Dose-dependent effect | Activity (A549 [15]): 6% | Activity (A549 [16]): 8.2%
